# From ChEMBL document CHEMBL2401679, “Synthesis and on-target antibacterial activity of novel 3-elongated arylalkoxybenzamide derivatives as inhibitors of the bacterial cell division protein FtsZ” (2013)
# How the values were obtained:
# Type in all cases: functional
# Streptococcus pyogenes = experiment: Antibacterial activity against penicillin-susceptible Streptococcus pyogenes after 24 hrs by broth microdilution method
# Procedure, shortened: (§1)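 MIC by broth microdilution following the NCCLS standard method. Test strains were penicillin-susceptible: B. subtilis ATCC9372, S. aureus ATCC25923, S. pneumoniae ATCC49619 and Streptococcus pyogenes PS.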
# Staphylococcus aureus [1] = experiment: Antibacterial activity against […] Staphylococcus aureus ATCC 29213 after 24 hrs by broth microdilution method; details: ATCC 29213, 24 h
# Procedure, shortened: (§2)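 MIC by standard broth microdilution following NCCLS recommendations. S. aureus ATCC29213 is a […] strain. The S. aureus PR strain is a penicillin-resistant clinical isolate that has not been characterized. The MIC was taken as the in vitro antibacterial activity value.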
# Streptococcus pneumoniae = experiment: Antibacterial activity against penicillin-susceptible Streptococcus pneumoniae ATCC 49619 after 24 hrs by broth microdilution method; details: ATCC 49619, 24 h; procedure, shortened: as §1
# Bacillus subtilis [2] = experiment: Antibacterial activity against penicillin-susceptible Bacillus subtilis ATCC 9372 after 24 hrs by broth microdilution method; details: ATCC 9372, 24 h; procedure, shortened: as §1
# Bacillus subtilis [3] = experiment: Inhibition of cell division in penicillin-susceptible Bacillus subtilis ATCC 9372 assessed as lowest concentration required to filamentation after 5 hrs by phase-contrast light microscopy analysis
# Procedure, shortened: (§3)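 Cell morphology of B. subtilis ATCC9372 or S. aureus ATCC25923 was examined by phase-contrast light microscopy. The value recorded is the lowest compound concentration at which B. subtilis filamentation or S. aureus ballooning appeared. This is taken as on-target cell division inhibition.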
# Staphylococcus aureus [4] = experiment: Antibacterial activity against penicillin-susceptible Staphylococcus aureus ATCC 25923 after 24 hrs by broth microdilution method; details: ATCC 25923, 24 h; procedure, shortened: as §1
# Staphylococcus aureus [5] = experiment: Antibacterial activity against penicillin-resistant Staphylococcus aureus clinical isolate after 24 hrs by broth microdilution method; procedure, shortened: as §2
# Staphylococcus aureus [6] = experiment: Inhibition of cell division in penicillin-susceptible Staphylococcus aureus ATCC 25923 assessed as lowest concentration required to ballooning after 5 hrs by phase-contrast light microscopy analysis; procedure, shortened: as §3
SMILES,MIC (Streptococcus pyogenes),MIC (Staphylococcus aureus [1]),MIC (Streptococcus pneumoniae),MIC (Bacillus subtilis [2]),INH (Bacillus subtilis [3]),MIC (Staphylococcus aureus [4]),MIC (Staphylococcus aureus [5]),INH (Staphylococcus aureus [6])
NC(=O)c1cccc(OCCCOc2ccc([N+](=O)[O-])cc2)c1,> 128 µg/mL,> 128 µg/mL,> 128 µg/mL,4 µg/mL,4 µg/mL,1020 µg/mL,> 128 µg/mL,512 µg/mL
NC(=O)c1cccc(OCCCCCCBr)c1,> 128 µg/mL,64 µg/mL,> 128 µg/mL,32 µg/mL,16 µg/mL,64 µg/mL,64 µg/mL,64 µg/mL
NC(=O)c1cccc(O)c1,> 128 µg/mL,4100 µg/mL,> 128 µg/mL,512 µg/mL,4096 µg/mL,4100 µg/mL,4100 µg/mL,4096 µg/mL
NC(=O)c1cccc(OCCCCOc2ccc(Cl)cc2)c1,> 128 µg/mL,> 128 µg/mL,> 128 µg/mL,0.5 µg/mL,0.25 µg/mL,1020 µg/mL,> 128 µg/mL,256 µg/mL
NC(=O)c1cccc(OCCCCCBr)c1,> 128 µg/mL,16 µg/mL,> 128 µg/mL,64 µg/mL,32 µg/mL,32 µg/mL,32 µg/mL,64 µg/mL
NC(=O)c1cccc(OCCCSc2nc3ccccc3s2)c1,> 128 µg/mL,> 128 µg/mL,> 128 µg/mL,512 µg/mL,512 µg/mL,512 µg/mL,> 128 µg/mL,256 µg/mL
NC(=O)c1cccc(OCCCn2cncn2)c1,> 128 µg/mL,> 128 µg/mL,> 128 µg/mL,32 µg/mL,16 µg/mL,2050 µg/mL,> 128 µg/mL,1024 µg/mL
NC(=O)c1cccc(OCCCCCCl)c1,> 128 µg/mL,32 µg/mL,> 128 µg/mL,64 µg/mL,32 µg/mL,32 µg/mL,32 µg/mL,32 µg/mL
NC(=O)c1cccc(OCCCCOc2ccccc2)c1,> 128 µg/mL,> 128 µg/mL,128 µg/mL,64 µg/mL,32 µg/mL,1020 µg/mL,> 128 µg/mL,512 µg/mL
NC(=O)c1cccc(OCCCOc2ccccc2)c1,> 128 µg/mL,> 128 µg/mL,> 128 µg/mL,32 µg/mL,8 µg/mL,1020 µg/mL,> 128 µg/mL,1024 µg/mL
NC(=O)c1cccc(OCCCOc2ccc(Cl)cc2)c1,> 128 µg/mL,> 128 µg/mL,> 128 µg/mL,16 µg/mL,4 µg/mL,1020 µg/mL,> 128 µg/mL,512 µg/mL
NC(=O)c1cccc(OCCCCl)c1,> 128 µg/mL,64 µg/mL,> 128 µg/mL,128 µg/mL,64 µg/mL,64 µg/mL,64 µg/mL,64 µg/mL
NC(=O)c1cccc(OCCCCn2ccnc2)c1,> 128 µg/mL,> 128 µg/mL,> 128 µg/mL,128 µg/mL,128 µg/mL,256 µg/mL,> 128 µg/mL,128 µg/mL
NC(=O)c1cccc(OCCBr)c1,> 128 µg/mL,128 µg/mL,> 128 µg/mL,128 µg/mL,64 µg/mL,64 µg/mL,128 µg/mL,16 µg/mL
NC(=O)c1cccc(OCCCBr)c1,> 128 µg/mL,64 µg/mL,> 128 µg/mL,128 µg/mL,128 µg/mL,64 µg/mL,128 µg/mL,32 µg/mL
NC(=O)c1cccc(OCCCCSc2nc3ccccc3s2)c1,> 128 µg/mL,> 128 µg/mL,> 128 µg/mL,128 µg/mL,128 µg/mL,1020 µg/mL,> 128 µg/mL,512 µg/mL
CCCOCCCCCOc1cccc(C(N)=O)c1,> 128 µg/mL,32 µg/mL,> 128 µg/mL,32 µg/mL,8 µg/mL,16 µg/mL,32 µg/mL,32 µg/mL
COc1ccc(OCCCOc2cccc(C(N)=O)c2)cc1,> 128 µg/mL,> 128 µg/mL,> 128 µg/mL,1020 µg/mL,1024 µg/mL,1020 µg/mL,> 128 µg/mL,512 µg/mL
NC(=O)c1cccc(OCCCCOc2ccc([N+](=O)[O-])cc2)c1,> 128 µg/mL,> 128 µg/mL,> 128 µg/mL,32 µg/mL,32 µg/mL,1020 µg/mL,> 128 µg/mL,512 µg/mL
NC(=O)c1cccc(OCCCSc2nc3ccccc3[nH]2)c1,> 128 µg/mL,> 128 µg/mL,> 128 µg/mL,16 µg/mL,4 µg/mL,1020 µg/mL,> 128 µg/mL,512 µg/mL
